pEC50, pKi: −log10 of the molar value.
Legend:
[1] = biological target: T1, Poly [ADP-ribose] polymerase 1 (Homo sapiens, UniProt P09874); test: Inhibition of PARP1 in human C41 cells after 30 mins by cell-based assay
[2] = Oral bioavailability in CD1 mouse at 10 mg/kg; assay type: ADME, organism-based; conditions: in vivo
Outline: (§1)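 Male CD-1 mice (26-30 g) were dosed iv via the tail vein or po by gavage. Blood was taken by cardiac puncture after CO₂ asphyxiation at set times. Plasma proteins were precipitated with acidified methanol. Samples were quantified by LC-ESI-MS against external standards from spiked control plasma.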

[3] = Half life in CD1 mouse at 3.0 mg/kg, iv; assay type: ADME, organism-based; design: dose 3 mg/kg, route intravenous; conditions: in vivo; outline: as §1
[4] = biological target: T1, Poly [ADP-ribose] polymerase 1; test: Inhibition of PARP1 by scintillation counting
[5] = Clearance in CD1 mouse at 3.0 mg/kg, iv; assay type: ADME, organism-based; design: dose 3 mg/kg, route intravenous; conditions: in vivo; outline: as §1
[6] = AUC in CD1 mouse at 3.0 mg/kg, iv; assay type: ADME, organism-based; design: dose 3 mg/kg, route intravenous; conditions: plasma; outline: as §1
[7] = Volume of distribution in CD1 mouse at 3.0 mg/kg, iv; assay type: ADME, organism-based; design: dose 3 mg/kg, route intravenous; conditions: in vivo; outline: as §1
[8] = AUC in CD1 mouse at 10 mg/kg, po; assay type: ADME, organism-based; design: dose 10 mg/kg, route oral; conditions: plasma; outline: as §1
[9] = Cmax in CD1 mouse at 10 mg/kg, po; assay type: ADME, organism-based; design: dose 10 mg/kg, route oral; conditions: in vivo; outline: as §1
B16-F10 [10] = test: Antitumor activity against mouse B16F10 cells implanted in C57BL/6 mouse at 10 mg/kg, po BID for 5 days measured on day 12 in presence of DNA alkylating agent temozolomide; assay type: functional; conditions: read-out: TGI
Outline: (§2)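 B16F10 syngeneic model: cells in Matrigel (1:1) were injected sc into the flank at 6 × 10⁴ cells per mouse. Recipients were female C57BL/6 mice, 6-8 weeks old, 18-20 g. Temozolomide was given po q.d. at 50 mg/kg/day for 5 consecutive days. Over the same period the PARP inhibitor was given po b.i.d. Read-out was relative tumor growth inhibition on the stated day.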

B16-F10 [11] = test: Antitumor activity against mouse B16F10 cells implanted in C57BL/6 mouse at 10 mg/kg, po BID for 5 days measured on day 19 in presence of DNA alkylating agent temozolomide; assay type: functional; conditions: read-out: TGI; outline: as §2
B16-F10 [12] = test: Antitumor activity against mouse B16F10 cells implanted in C57BL/6 mouse at 60 mg/kg, po BID for 5 days measured on day 19 in presence of DNA alkylating agent temozolomide; assay type: functional; conditions: read-out: TGI; outline: as §2
B16-F10 [13] = test: Antitumor activity against mouse B16F10 cells implanted in C57BL/6 mouse at 30 mg/kg, po BID for 5 days measured on day 12 in presence of DNA alkylating agent temozolomide; assay type: functional; conditions: read-out: TGI; outline: as §2
B16-F10 [14] = test: Antitumor activity against mouse B16F10 cells implanted in C57BL/6 mouse at 30 mg/kg, po BID for 5 days measured on day 19 in presence of DNA alkylating agent temozolomide; assay type: functional; conditions: read-out: TGI; outline: as §2
B16-F10 [15] = test: Antitumor activity against mouse B16F10 cells implanted in C57BL/6 mouse at 60 mg/kg, po BID for 5 days measured on day 12 in presence of DNA alkylating agent temozolomide; assay type: functional; conditions: read-out: TGI; outline: as §2
B16-F10 [16] = test: Antitumor activity against mouse B16F10 cells implanted in C57BL/6 mouse at 10 mg/kg, po BID for 5 days measured on day 16 in presence of DNA alkylating agent temozolomide; assay type: functional; conditions: B16-F10, read-out: TGI; outline: as §2
B16-F10 [17] = test: Antitumor activity against mouse B16F10 cells implanted in C57BL/6 mouse at 30 mg/kg, po BID for 5 days measured on day 16 in presence of DNA alkylating agent temozolomide; assay type: functional; conditions: B16-F10, read-out: TGI; outline: as §2
B16-F10 [18] = test: Antitumor activity against mouse B16F10 cells implanted in C57BL/6 mouse at 3 mg/kg, po BID for 5 days measured on day 16 in presence of DNA alkylating agent temozolomide; assay type: functional; conditions: read-out: TGI
B16-F10 [19] = test: Antitumor activity against mouse B16F10 cells implanted in C57BL/6 mouse at 3 mg/kg, po BID for 5 days measured on day 19 in presence of DNA alkylating agent temozolomide; assay type: functional; conditions: read-out: TGI
B16-F10 [20] = test: Antitumor activity against mouse B16F10 cells implanted in C57BL/6 mouse at 50 mg/kg, po QD for 5 days measured on day 12; assay type: functional; conditions: read-out: TGI
B16-F10 [21] = test: Antitumor activity against mouse B16F10 cells implanted in C57BL/6 mouse at 50 mg/kg, po QD for 5 days measured on day 16; assay type: functional; conditions: read-out: TGI

T1 sequence (P09874 whole entry): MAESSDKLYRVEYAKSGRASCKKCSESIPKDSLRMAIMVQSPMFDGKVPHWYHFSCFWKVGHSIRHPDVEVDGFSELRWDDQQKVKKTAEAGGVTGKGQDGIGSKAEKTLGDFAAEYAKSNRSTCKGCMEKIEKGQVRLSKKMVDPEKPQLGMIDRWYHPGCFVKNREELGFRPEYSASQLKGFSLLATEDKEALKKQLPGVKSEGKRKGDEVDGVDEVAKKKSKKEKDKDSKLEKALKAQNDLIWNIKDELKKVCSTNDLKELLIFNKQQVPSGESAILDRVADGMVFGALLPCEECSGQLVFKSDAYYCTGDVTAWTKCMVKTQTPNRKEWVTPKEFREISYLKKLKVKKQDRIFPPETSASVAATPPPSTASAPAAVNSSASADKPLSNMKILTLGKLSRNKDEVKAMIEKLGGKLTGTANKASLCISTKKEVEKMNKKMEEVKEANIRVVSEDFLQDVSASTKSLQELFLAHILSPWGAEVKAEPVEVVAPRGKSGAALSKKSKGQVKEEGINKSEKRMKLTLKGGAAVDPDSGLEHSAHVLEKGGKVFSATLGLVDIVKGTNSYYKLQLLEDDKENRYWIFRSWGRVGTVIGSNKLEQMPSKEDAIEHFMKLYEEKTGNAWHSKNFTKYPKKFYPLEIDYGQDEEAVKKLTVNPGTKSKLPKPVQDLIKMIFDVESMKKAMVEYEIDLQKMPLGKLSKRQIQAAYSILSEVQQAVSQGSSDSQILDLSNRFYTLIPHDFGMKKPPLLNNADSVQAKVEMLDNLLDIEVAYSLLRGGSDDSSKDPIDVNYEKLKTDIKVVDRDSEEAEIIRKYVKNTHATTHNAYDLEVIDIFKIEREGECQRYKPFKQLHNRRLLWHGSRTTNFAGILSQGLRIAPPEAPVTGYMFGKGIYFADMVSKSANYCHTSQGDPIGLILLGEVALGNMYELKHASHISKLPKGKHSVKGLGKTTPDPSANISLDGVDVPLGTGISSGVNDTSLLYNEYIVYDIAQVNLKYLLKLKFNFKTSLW

Compound: NC(=O)c1cccc2[nH]c(-c3ccc(-c4ncc[nH]4)cc3)nc12
- pEC50 [1]: 8.66
- bioavailability [2]: 0%
- half-life [3]: 33.6 min
- pKi [4]: 8.66
- clearance [5]: 533 mL/min/kg
- AUC [6]: 0.31 µM·h
- Vd [7]: 26 L/kg

Compound: NC(=O)c1cccc2[nH]c(-c3ccc(-c4cnco4)cc3)nc12
- pEC50 [1]: 9.00
- AUC [8]: 0.11 µM·h
- bioavailability [2]: 6%
- half-life [3]: 58.2 min
- pKi [4]: 9.12
- clearance [5]: 300 mL/min/kg
- AUC [6]: 0.54 µM·h
- Cmax [9]: 70 nM
- Vd [7]: 26 L/kg

Compound: NC(=O)c1cccc2[nH]c(-c3ccc(-c4nnn[nH]4)cc3)nc12
- pKi [4]: 7.70

Compound: NC(=O)c1cccc2[nH]c(-c3ccc(-c4ccno4)cc3)nc12
- pEC50 [1]: < 6.00
- pKi [4]: 8.00

Compound: NC(=O)c1cccc2[nH]c(-c3ccc(-c4nnco4)cc3)nc12
- pEC50 [1]: 8.43
- inhibition in vivo at 10 mg/kg (B16-F10 [10]): 57%
- inhibition in vivo at 10 mg/kg (B16-F10 [11]): 53%
- inhibition in vivo at 60 mg/kg (B16-F10 [12]): 81%
- inhibition in vivo at 30 mg/kg (B16-F10 [13]): 59%
- AUC [8]: 4 µM·h
- bioavailability [2]: 41%
- half-life [3]: 21.6 min
- inhibition in vivo at 30 mg/kg (B16-F10 [14]): 72%
- inhibition in vivo at 60 mg/kg (B16-F10 [15]): 67%
- pKi [4]: 9.00
- clearance [5]: 55 mL/min/kg
- AUC [6]: 3 µM·h
- Cmax [9]: 2700 nM
- Vd [7]: 1.7 L/kg

Compound: NC(=O)c1cccc2[nH]c(-c3ccc(-c4cn5ccc(C(F)(F)F)cc5n4)cc3)nc12
- pEC50 [1]: 7.70
- pKi [4]: 8.17

Compound: NC(=O)c1cccc2[nH]c(-c3ccc(-c4nc(=S)o[nH]4)cc3)nc12
- pEC50 [1]: 6.48
- pKi [4]: 8.42

Compound: NC(=O)c1cccc2[nH]c(-c3ccc(-c4cccnc4)cc3)nc12
- AUC [8]: 2.7 µM·h
- bioavailability [2]: 73%
- half-life [3]: 34.8 min
- clearance [5]: 147 mL/min/kg
- AUC [6]: 1.1 µM·h
- Cmax [9]: 2200 nM
- Vd [7]: 7.3 L/kg

Compound: NC(=O)c1cccc2[nH]c(-c3ccc(-c4csc(N)n4)cc3)nc12
- pEC50 [1]: 7.59
- pKi [4]: 8.66

Compound: NC(=O)c1cccc2[nH]c(-c3ccc(-c4cscn4)cc3)nc12
- pEC50 [1]: 8.43
- pKi [4]: 8.77

Compound: NC(=O)c1cccc2[nH]c(-c3ccc(-c4cnc[nH]4)cc3)nc12
- pEC50 [1]: 8.43
- pKi [4]: 8.92

Compound: NC(=O)c1cccc2[nH]c(-c3ccc(-c4ccccn4)cc3)nc12
- inhibition in vivo at 10 mg/kg (B16-F10 [16]): 83%
- inhibition in vivo at 30 mg/kg (B16-F10 [17]): 72%
- inhibition in vivo at 3 mg/kg (B16-F10 [18]): 66%
- inhibition in vivo at 10 mg/kg (B16-F10 [11]): 32%
- AUC [8]: 6.1 µM·h
- bioavailability [2]: 141%
- half-life [3]: 37.2 min
- inhibition in vivo at 30 mg/kg (B16-F10 [14]): 70%
- clearance [5]: 123 mL/min/kg
- AUC [6]: 1.3 µM·h
- Cmax [9]: 1800 nM
- inhibition in vivo at 3 mg/kg (B16-F10 [19]): 23%
- Vd [7]: 6.6 L/kg

Compound: NC(=O)c1cccc2[nH]c(-c3ccc(-c4n[nH]c(=O)o4)cc3)nc12
- pEC50 [1]: 7.19
- pKi [4]: 8.80

Compound: NC(=O)c1cccc2[nH]c(-c3ccc(-c4ccncc4)cc3)nc12
- AUC [8]: 1.4 µM·h
- bioavailability [2]: 44%
- half-life [3]: 24 min
- clearance [5]: 167 mL/min/kg
- AUC [6]: 0.94 µM·h
- Cmax [9]: 760 nM
- Vd [7]: 5.9 L/kg

Compound: NC(=O)c1cccc2[nH]c(-c3ccc(-c4ccccc4)cc3)nc12
- pEC50 [1]: 7.15
- pKi [4]: 8.70

Compound: NC(=O)c1cccc2[nH]c(-c3ccc(-c4cn5ccccc5n4)cc3)nc12
- pEC50 [1]: 7.70
- pKi [4]: 8.54

Compound: NC(=O)c1cccc2[nH]c(-c3ccc(-c4nc(=O)o[nH]4)cc3)nc12
- pKi [4]: 7.80

Compound: Cn1ccc(-c2ccc(-c3nc4c(C(N)=O)cccc4[nH]3)cc2)n1
- pEC50 [1]: 7.70
- pKi [4]: 8.35

Compound: Cc1noc(-c2ccc(-c3nc4c(C(N)=O)cccc4[nH]3)cc2)n1
- pEC50 [1]: 8.04
- pKi [4]: 8.40

Compound: NC(=O)c1cccc2[nH]c(-c3ccc(-c4nsc(=O)[nH]4)cc3)nc12
- pEC50 [1]: 6.34
- pKi [4]: 8.28

Compound: Cc1nc(-c2ccc(-c3nc4c(C(N)=O)cccc4[nH]3)cc2)co1
- pEC50 [1]: 7.74
- pKi [4]: 8.62

Compound: Cn1nnc2c(C(N)=O)ncn2c1=O [TEMOZOLOMIDE]
- inhibition in vivo at 50 mg/kg (B16-F10 [20]): 43%
- inhibition in vivo at 50 mg/kg (B16-F10 [21]): 56%

Reference: ChEMBL document CHEMBL1154691, “Synthesis and evaluation of a new generation of orally efficacious benzimidazole-based poly(ADP-ribose) polymerase-1 (PARP-1) inhibitors as anticancer agents” (J Med Chem, 2009)
